# Screens as filed in PubChem.
# Rows were chosen to be rich in hits. Some 0.99% of all compounds tested hit in one or more screens of this group.
# Casp6 inh: inhibitors of human caspase-6; AID 686996; purified caspase-6, Z-VEID-R110 cleavage fluorescence; hit rate 0.53% among 350,000; inhibition, % at 12.5 µM; P55212;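 active = mean inhibition across replicates at least about 35%, with every replicate also reaching that limit, limit read from the data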;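 also: 0% = median of neutral control wells and 100% = no fluorescence left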
# FN deposit inh: fibronectin deposition inhibition | AH1F fibroblasts, Alexa488-fibronectin deposition fluorescence, overnight | inhibition, % at 12.6 µM | hit rate 0.086% among 350,000;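 active = mean inhibition across replicates of 30% or more, regardless of how many single replicates reach that level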;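 also: positive control wells lacked labelled fibronectin entirely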
#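 Material – AH1F fibroblast monolayer, labelled fibronectin deposition · Reagent – labelled fibronectin 24 nM · Timing – 1 h adhesion, overnight exposure · Measured by – fluorescence at 485 nm excitation, 525 nm emission · Read-out – inhibition of fibronectin deposition signal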
# GC-A act: GC-A (human) enzyme activation. P16066. HEK293 GC-A cells, cGMP TR-FRET, EC30 ANP; 0% at EC30 ANP, 100% saturating ANP. activation, % at 10 µM. hit rate 0.14% among 370,000; in the data active = activation above about 40%
# NPR2 activator: GC-B (human) receptor activation | P20594 | HEK293-GC-B cells, CNP EC30, cGMP TR-FRET; 0% at EC30 CNP, 100% saturating CNP | activation, % at 10 µM | hit rate 0.11% among 370,000;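 active = activation at 10 µM reaching about 35% in either raw or pattern-adjusted values, limit read from the data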
# NSD2 inh: NSD2 (human) methyltransferase inhibition; O96028; NSD2 peptide methylation, AlphaScreen, 120 min; inhibition, % at 12.5 µM; hit rate 0.54% among 310,000; in the data active = inhibition above about 50%
# CaV13 ICDI inh: Disruptors of the CACNA1D IQ motif to Ca2+-dependent inactivation inhibitor domain association, primary screening, Förster resonance energy transfer in intact living …; HEK cells, CFP/YFP FRET ICDI-IQ, plate reader, 10 min; percent FRET-ratio fall versus neutral wells; inhibition, % at 12.3 µM; hit rate 0.098% among 340,000;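 active = mean replicate inhibition of at least 30% and at least 1% of replicates passing that level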;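 also: 0% = median of the neutral control wells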
# Active calls of the source: *; / = no result given; + = active, no number.
SMILES,Casp6 inh,FN deposit inh,GC-A act,NPR2 activator,NSD2 inh,CaV13 ICDI inh
O=C(CCN1CCCCC1)NCC[C@@H]1CC[C@H](NC(=O)C2CCCC2)[C@H](CO)O1,0.5,/,/,/,/,/
Cc1noc(C)c1S(=O)(=O)Nc1ccc2c(c1)C(=O)N([C@@H](C)CO)C[C@@H](C)[C@H](CN(C)Cc1ccc(Cl)c(Cl)c1)OCCCC[C@@H](C)O2,77.5*,/,/,/,/,/
Clc1cccc(-c2nn3c(Cn4cnc5ccccc54)nnc3s2)c1,57.5*,/,-4.5,-4.7,4.2,-6.6
CNC[C@H]1Oc2ccc(NC(=O)Nc3ccc(OC)cc3)cc2CC(=O)N([C@H](C)CO)C[C@@H]1C,1.6,/,/,/,/,/
O=C1OC(c2ccccc2)=N/C1=C\C=C\c1ccco1,55.7*,-9.3,14.7,2.6,1.9,-4.4
CCOC(=O)N1CCC(NC(=O)CS(=O)Cc2nc(-c3ccc(CC)cc3)oc2C)CC1 (stereo unspecified),/,/,/,/,-6.3,/
C[C@@H]1CN([C@@H](C)CO)C(=O)c2cc(NC(=O)CCC(F)(F)F)ccc2O[C@@H](C)CCCCO[C@H]1CN(C)C(=O)NC1CCCCC1,1.5,/,/,/,/,/
O=C(CN1CCN(c2nc(-c3ccccc3)cs2)CC1)NNC(=O)c1ccc(Br)cc1,/,-0.3,1.9,2.8,3.1,-10.3
O=S(=O)(/C=C/C=C/S(=O)(=O)c1ccccc1)c1ccccc1,0.1,33.6*,11.8,12.5,-0.4,-5.5
COc1ccc(C(=O)NCC(c2ccco2)N2CCCCC2)cc1S(=O)(=O)Nc1ccc(C)cc1 (stereo unspecified),2.4,-2.2,2.1,2.9,-0.4,-1.9
COc1ccc(-n2c(=S)[nH]c3c(oc4ccccc43)c2=O)cc1,/,-1.8,19.5,3.2,-0.2,-11.7
COc1ccc(N2C(=O)[C@@H]3[C@H](C2=O)[C@H]2c4ccccc4C=CN2[C@@H]3C(C)=O)cc1,84.3*,-10.4,-0.7,3.4,14.3,-2.6
Cc1c(N=C2N=C(NC(=O)c3ccc(F)cc3)c3ccccc32)c(=O)n(-c2ccccc2)n1C,-2.7,0.6,58.0*,-4.3,/,-2.4
C/C(=N\NC(=O)c1cc(O)ccc1O)c1cccc(NC(=O)c2cccc(Cl)c2)c1,39.3*,-2.1,-0.4,-3.1,12.7,-5.4
O=C1OCCC1Sc1nc2ccccc2s1 (stereo unspecified),/,/,0.3,2.4,-0.6,/
Cc1sc(NC(=O)CSc2n[nH]c(N)n2)c(C#N)c1C,40.2*,/,5.9,-3.1,1.1,-8.1
Cc1nc2ccc(NC(=O)c3ccc(Cl)c([N+](=O)[O-])c3)cc2s1,0.2,-8.8,12.2,2.2,0.4,-17.8
COc1ccc(COc2cc(-c3cccc(OC)c3)nc3ccc(NC(=O)c4ccc(OC)cc4)cc23)cc1,-1.3,-17.3,30.6,32.8,/,-4.4
O=C1CCc2ccccc2O1,0.7,/,2.9,2.1,/,/
COc1ccc(COc2cc(-c3cccc(OC)c3)nc3ccc(NC(=O)c4cccnc4)cc23)cc1,0.0,6.5,52.1*,57.3*,/,14.3
O=C(O)/C=C/c1ccc([N+](=O)[O-])o1,61.0*,4.7,-2.3,-4.8,40.5,-4.9
CC(C)OCCCNC1=C(Cl)C(=O)c2ccccc2C1=O,25.4,-0.3,5.5,4.3,38.1,-20.1
C/C=C/c1ccc2c(c1)O[C@@H](CN(C)C(=O)NCCC)[C@H](C)CN([C@@H](C)CO)S2(=O)=O,0.9,/,/,/,/,/
CCNC(=O)C[C@@H]1CC[C@@H]2[C@H](COc3ccc(NC(=O)Nc4ccccc4Cl)cc3C(=O)N2C)O1,0.8,-0.9,/,/,/,/
Cc1ccccc1-c1cccc([C@@H]2C[C@H]3[C@H](CON3C)CN2Cc2ccccc2)c1,0.5,+,-29.5,-9.1,/,-4.1
SMILES,Casp6 inh,FN deposit inh,GC-A act,NPR2 activator,NSD2 inh,CaV13 ICDI inh
N#C[C@H]1[C@H](c2ccccc2-c2cccc(F)c2)[C@@H](CO)N1C(=O)C1CC1,/,-7.8,/,/,/,/
O=C(Nc1ccccc1)N[C@H]1CC[C@H](CCn2cc(-c3ccccc3F)nn2)O[C@@H]1CO,-0.8,/,/,/,/,/
C/C(=N\NC(=O)c1cc(O)ccc1O)c1cccc(NC(=O)c2ccc(Cl)cc2)c1,53.0*,/,10.0,-0.5,8.2,/
O=C(c1ccccc1)c1cc(Cl)ccc1N1C(=O)C=CC1=O,1.1,50.3*,-56.1,-21.7,2.8,-18.8
CNC[C@H]1Oc2c(NS(=O)(=O)c3cn(C)cn3)cccc2C(=O)N([C@H](C)CO)C[C@H]1C,-0.8,4.7,/,/,/,/
Cc1ccccc1OCC(=O)Nc1sc(C(=O)Nc2cccc(C)c2C)c(C)c1C#N,-4.1,/,55.8*,-8.8,11.6,-7.7
CCn1c2ccccc2c(=O)c2ccccc21,2.3,21.9,3.4,-2.5,-9.7,+
Nc1c2ccccc2nc2ccccc12,-5.0,5.7,10.8,-2.8,37.2,40.3*
O=C(c1ccc([N+](=O)[O-])cc1)c1cc2ccc(O)cc2oc1=O,0.9,4.3,4.2,-1.0,5.0,-16.2
COc1ccc(CCN2CC(O)=C(c3nc4ccccc4c(=O)[nH]3)C2=N)cc1OC,/,-7.7,70.3*,-1.5,6.9,-3.3
CCn1c(SCC(=O)OCc2ccccc2)nnc1-c1ccco1,56.7*,/,-3.2,-3.4,-0.5,-7.0
C[C@H]1CN([C@@H](C)CO)C(=O)Cc2cc(NC(=O)Nc3ccccc3)ccc2O[C@H]1CN(C)C(=O)Nc1cccc2ccccc12,0.8,/,/,/,/,/
O=C(CCOc1ccccc1)N1CCN(S(=O)(=O)c2ccccc2F)CC1,48.2*,-1.1,0.9,-0.1,-2.0,-7.1
CCCNC(=O)C[C@@H]1CC[C@@H]2[C@H](COC[C@@H](O)CN2C(=O)CC)O1,5.1,6.7,/,/,/,/
O=C(Cc1ccccn1)NCC[C@@H]1CC[C@@H](NC(=O)Nc2ccc(F)cc2)[C@@H](CO)O1,-3.6,/,/,/,/,/
Cc1ccc(S(=O)(=O)N(C)C[C@H]2Oc3ccc(NC(=O)Cc4ccccc4)cc3C(=O)N([C@H](C)CO)C[C@@H]2C)cc1,1.7,/,/,/,/,/
O=C(O)c1cc(-c2ccc(-c3c(-c4ccc5c(c4)OCO5)noc3-c3ccsc3)cc2)nc2ccccc12,37.1*,-14.6,-0.8,2.0,/,-5.2
Cc1ccc(S(=O)(=O)N(C)C[C@H]2OCCCC[C@H](C)Oc3ccc(NC(=O)Nc4cccc5ccccc45)cc3C(=O)N([C@H](C)CO)C[C@@H]2C)cc1,0.7,-11.3,/,/,/,/
O=C1NCCC12C(=O)Nc1ccccc12 (stereo unspecified),-0.1,/,-0.7,-1.8,/,/
O=C(/C=C/c1ccc(Cl)cc1Cl)Nc1cccc(S(=O)(=O)NC2=NCCC2)c1,-1.4,33.1*,-48.6,-7.9,-3.4,8.1
Nc1ccc(Cc2ccc(N)c(C(=O)O)c2)cc1C(=O)O,43.7*,/,2.9,5.5,8.4,-6.8
CNC[C@@H]1Oc2ccc(NC(=O)Cc3ccccc3)cc2C(=O)N([C@H](C)CO)C[C@H]1C,-0.1,-7.0,/,/,/,/
CCC(=O)N(CC)C1=C(O)c2ccccc2C(=O)C1=O,40.0*,/,2.3,5.1,17.2,-8.2
